Source: PubChem
SR-BI DiI-HDL act = activators of SR-BI mediated HDL lipid uptake | activation, % at 12.5 µM | 320,000 compounds, 0.096% hits | AID 504775 | CHO ldlA[mSR-BI] cells, DiI-HDL uptake fluorescence, 3 h; 100 = double the neutral-control signal;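 active = mean replicate activation of at least 60% and every replicate at or above 60%; inconclusive = mean or all-replicate condition met, but not both; inactive = mean below 60% and not all replicates reaching 60%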
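Test system: SR-BI-overexpressing, LDLR-lacking CHO cells. Measured by: DiI fluorescence, bottom read. Medium: Ham's F12 with 0.5% BSA, HEPES 25 mM, pH 7.4. Timing: 3 h uptake period with compound, 37 °C.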
Vif inh = blocks HIV Vif function | HEK293T cells, Vif self-association by quenched fluorescence, imaging, 24 h | inhibition, % at 7.49 µM | 340,000 compounds, 0.35% hits; in the data active = inhibition above about 50%, passing the limit was not always enough; inconclusive = no clear call, values can overlap the other calls; inactive = below about 31%
SR-BI HDL uptake = blocks mouse SR-BI lipid uptake from DiI-HDL; ldlA[mSR-BI] CHO cells, DiI-HDL uptake fluorescence, 3 h; inhibition, % at 12.5 µM; 320,000 compounds, 0.96% hits;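 active = mean replicate inhibition of at least 70% and a set share of replicates each scoring 70 or more; inconclusive = meets just one of the two criteria; inactive = fails both criteria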
Target sequence (Q61009 whole entry, looked up): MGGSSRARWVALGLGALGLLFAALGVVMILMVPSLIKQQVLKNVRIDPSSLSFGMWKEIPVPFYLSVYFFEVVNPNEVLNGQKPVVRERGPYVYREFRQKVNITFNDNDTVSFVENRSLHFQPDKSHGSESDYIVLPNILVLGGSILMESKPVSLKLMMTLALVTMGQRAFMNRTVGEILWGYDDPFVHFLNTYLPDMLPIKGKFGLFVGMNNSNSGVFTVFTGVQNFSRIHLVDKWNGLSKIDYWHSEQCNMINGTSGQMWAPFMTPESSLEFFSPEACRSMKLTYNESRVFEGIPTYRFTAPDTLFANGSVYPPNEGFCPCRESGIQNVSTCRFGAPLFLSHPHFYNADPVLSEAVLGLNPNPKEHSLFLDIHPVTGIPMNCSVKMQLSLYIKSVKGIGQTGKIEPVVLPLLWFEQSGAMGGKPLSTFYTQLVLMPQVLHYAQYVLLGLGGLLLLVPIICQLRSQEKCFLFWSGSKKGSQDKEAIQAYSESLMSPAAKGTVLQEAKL
C2C12 statin = suppression of simvastatin myotoxicity | C2C12 myotubes + simvastatin, ATP luminescence, 48 h; scaled: DMSO 0, geranylgeraniol control 100 | rescue of ATP level, % at 7.49 µM | 330,000 compounds, 0.78% hits | AID 602340;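 active = mean ATP rescue above about 67%, or every replicate alone reaching that limit, limit read from the data, passing the limit was not always enough; inconclusive = no clear call, values can overlap the other calls; inactive = mean under the limit and some replicate under it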;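 note: myotubes were challenged with 10 µM simvastatin during compound exposure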
DiI quencher = DiI fluorescence quenching in cell-free counter-screen; AC50, µM (titrated, usually from 35 µM); cell-free DiI-HDL fluorescence quenching, 30 min; AID 540326; 470 compounds, 20% hits; shares compounds with SR-BI HDL uptake;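 active = quenching, a falling signal, with AC50 below a set limit tied to the top valid dose, actives reach about 32 µM in these data; inconclusive = no clear call, values can overlap the other calls; inactive = rising signal, and the rest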
Of the large screens only hits and unclear results are named; the others gave an inactive call (follow-up assays come after a bar, where shown). An excerpt weighted towards active compounds, which were near 1.7% of everything screened.

C[C@H](CO)N1C[C@H](C)[C@@H](CN(C)Cc2ccc(-c3ccccc3)cc2)Oc2c(NC(=O)c3ccc(-c4nccs4)cc3)cccc2C1=O	none (no result: SR-BI DiI-HDL act, Vif inh, SR-BI HDL uptake)
COc1ccccc1-c1cnc2c(c1)C(=O)N([C@H](C)CO)C[C@@H](C)[C@H](CN(C)C)O2	none (no result: SR-BI DiI-HDL act, Vif inh, SR-BI HDL uptake)
CCOC(=O)CCC(=O)NCc1ccc2c(c1)cc(C)n2C	none
C[C@@H]1CN([C@H](C)CO)C(=O)c2cccc(NC(=O)C3CCCCC3)c2O[C@H]1CN(C)S(=O)(=O)c1ccc(Cl)cc1	none (no result: SR-BI DiI-HDL act, Vif inh, SR-BI HDL uptake)
Cc1c(Nc2nc3ccccc3nc2N2CCN(c3ccccc3)CC2)c(=O)n(-c2ccccc2)n1C	SR-BI HDL uptake inconclusive (no result: C2C12 statin) | DiI quencher inactive
CN(Cc1cc(Cl)cc(Cl)c1O)Cc1c(O)ccc2ccccc12	SR-BI HDL uptake 103 | DiI quencher 1.9µM
COc1ccc(OC)c(NC(=O)CCC(=O)N(Cc2ccc(OC)c(OC)c2)c2nccs2)c1	SR-BI HDL uptake inconclusive (no result: C2C12 statin) | DiI quencher inactive
CC(OC(=O)c1cccc(NS(C)(=O)=O)c1)C(=O)Nc1ccc(N2CCOCC2)cc1 (configuration not stated)	SR-BI HDL uptake 78 (no result: C2C12 statin) | DiI quencher inactive
CC(C)CC#Cc1ccc2c(c1)O[C@@H](CN(C)S(C)(=O)=O)[C@H](C)CN([C@H](C)CO)S2(=O)=O	none (no result: SR-BI DiI-HDL act, Vif inh, SR-BI HDL uptake)
C[C@H](O)C#Cc1cnc2c(c1)C(=O)N([C@@H](C)CO)C[C@H](C)[C@@H](CN(C)C(=O)c1ccc(F)cc1)O2	none (no result: SR-BI DiI-HDL act, Vif inh, SR-BI HDL uptake)
CC(=O)N(C)C[C@H]1Oc2cc(C#CC3CC3)ccc2S(=O)(=O)N([C@@H](C)CO)C[C@@H]1C	none (no result: SR-BI DiI-HDL act, Vif inh, SR-BI HDL uptake)
COc1ccc(-c2cc(C(F)(F)F)nc(SCCC(=O)N3CCN4CCCC4C3)n2)cc1 (configuration not stated)	SR-BI HDL uptake inconclusive (no result: C2C12 statin) | DiI quencher inactive
COc1ccc(NC(=O)c2ccc3c(c2)CCN3S(=O)(=O)c2ccccc2)cc1	SR-BI HDL uptake 81 | DiI quencher inactive
COc1ccccc1NC(=O)CN1CCN(CC(=O)Nc2ccc(C)c(F)c2)CC1	SR-BI HDL uptake 104 | DiI quencher inactive
COc1ccccc1NC(=O)CN1CCN(CC(=O)Nc2ccc(F)cc2)CC1	none
COc1ccc(C2CC(c3ccccc3)=NN2c2ccc(Cl)c(C(=O)O)c2)cc1 (configuration not stated)	none
O=C(C[C@H]1CC[C@@H](NS(=O)(=O)c2ccccc2)[C@H](CO)O1)NCc1ccccc1F	none (no result: SR-BI DiI-HDL act, Vif inh, SR-BI HDL uptake)
CCCn1nnc(NC(=O)/C=C/c2ccc(C(C)C)cc2)n1	none
O=C(CSc1nc(-c2ccc(Cl)cc2)cs1)Nc1cccc([N+](=O)[O-])c1	none (no result: C2C12 statin)
C[C@@H]1CN([C@@H](C)CO)C(=O)c2cc(NC(=O)Cn3cnnn3)ccc2O[C@H]1CN(C)C(=O)NC1CCCCC1	none (no result: SR-BI DiI-HDL act, Vif inh, SR-BI HDL uptake)
CSc1ccccc1OCc1cc(C(=O)N(C)Cc2c(C)n[nH]c2C)no1	SR-BI HDL uptake 78 | DiI quencher inactive
O=C(Nc1ccc(N2CCOCC2)cc1)c1cccc(S(=O)(=O)N2CCC(Cc3ccccc3)CC2)c1	SR-BI HDL uptake 93 | DiI quencher inactive
CCC(C)NC(=O)Cn1cc(S(=O)(=O)N2CCN(c3ccccc3F)CC2)c2ccccc2c1=O (configuration not stated)	SR-BI HDL uptake 87 (no result: C2C12 statin) | DiI quencher inactive
CC(=O)Nc1cccc(NC(=O)c2ccc3c(c2)CCN3S(=O)(=O)c2ccccc2)c1	SR-BI HDL uptake inconclusive | DiI quencher inactive
C[C@H](CO)N1C[C@H](C)[C@H](CN(C)C(=O)c2ccncc2)Oc2ncc(C#CC3CCCC3)cc2C1=O	none (no result: SR-BI DiI-HDL act, Vif inh, SR-BI HDL uptake)
Cc1ccc(NC(=O)C2CCCN(S(=O)(=O)c3ccc4[nH]c(=O)ccc4c3)C2)cc1C (configuration not stated)	none
O=C(NCN1C(=O)C2C3C=CC(C3)C2C1=O)OC1CCCCC1 (configuration not stated)	SR-BI HDL uptake 83 | DiI quencher inactive
COc1ccc(N2CC(C(=O)NCCC3=CCCCC3)CC2=O)c(OC)c1 (configuration not stated)	SR-BI HDL uptake 78 | DiI quencher inactive
CS(=O)(=O)N1CCc2cc(C(=O)Nc3cccc([N+](=O)[O-])c3)ccc21	none | DiI quencher inactive
COc1ccc(NC(=O)Nc2ccc3c(c2)C(=O)N([C@@H](C)CO)C[C@H](C)[C@H](CN(C)C(=O)Nc2ccc(F)cc2)OCCCC[C@H](C)O3)cc1	none (no result: SR-BI DiI-HDL act, Vif inh, SR-BI HDL uptake)
CCn1nc(C)c(CN2CCc3c([nH]c4ccccc34)C2c2ccc(F)c(OC)c2)c1C (configuration not stated)	SR-BI HDL uptake 82 (no result: C2C12 statin) | DiI quencher inactive
Cc1cccc(Nc2nc3c(c(=O)n(C)c(=O)n3C)n2Cc2ccccc2)c1	none
COc1cc(/C=C/C(=O)Nc2cccc(S(=O)(=O)NC3=NCCCCC3)c2)ccc1OCC#N	SR-BI HDL uptake 75 | DiI quencher inactive
CCN(CC)C(=O)c1cccc(NC(=O)c2cc(C3CC3)nc3c2cnn3C(C)C)c1	SR-BI HDL uptake 78 | DiI quencher inactive
C[C@@H]1CN([C@@H](C)CO)C(=O)c2cc(NC(=O)NC3CCCCC3)ccc2O[C@H]1CN(C)S(C)(=O)=O	none (no result: SR-BI DiI-HDL act, Vif inh, SR-BI HDL uptake)
O=C(C[C@H]1C/C=C\CCC(=O)OC[C@H]2CCCN2C1=O)NCCO	none | DiI quencher inactive
CCCC(=O)Nc1ccc2c(c1)nc(CN1CCN(C(=O)OCC)CC1)n2C	none
C[C@H](CO)N1C[C@H](C)[C@H](CN(C)C(=O)Cc2ccccc2)OCc2cn(nn2)CCCC1=O	none (no result: SR-BI DiI-HDL act, Vif inh, SR-BI HDL uptake)
COc1cc2c(cc1OC)-c1cc(OCc3ccccc3Cl)nc(=O)n1CC2	SR-BI HDL uptake 78 | DiI quencher inactive
Cc1noc(C)c1S(=O)(=O)Nc1ccc2c(c1)C(=O)N([C@H](C)CO)C[C@@H](C)[C@H](CN(C)Cc1ccc(Cl)c(Cl)c1)OCCCC[C@@H](C)O2	none (no result: SR-BI DiI-HDL act, Vif inh, SR-BI HDL uptake)
O=C(NCCn1cc(SCC(=O)N2CCOCC2)c2ccccc21)c1c(F)cccc1F	none | DiI quencher inactive
COc1ccc(N2CC(C(=O)NCCc3ccc(OC)c(OC)c3)CC2=O)cc1 (configuration not stated)	none
CCOc1ccc(/C=C(\C#N)C(=O)Nc2cccnc2)cc1	none (no result: C2C12 statin)
Cc1ccc(-c2ccc(S(=O)(=O)N3CCCC3)cc2)cc1	none (no result: C2C12 statin)
CC(C)N(C)Cc1cn(C)nc1-c1ccc(Oc2ccccc2)cc1	none
CO[C@@H]1CN(C)C(=O)c2ccc(NC(=O)C3CCOCC3)cc2OC[C@H](C)N(Cc2nccs2)C[C@H]1C	none (no result: SR-BI DiI-HDL act, Vif inh, SR-BI HDL uptake)
CC(=O)Nc1ccc(S(=O)(=O)NCC(=O)OCC(=O)NC(=O)C2CCCCC2)cc1	none
COc1cc(OC)nc(Oc2ccccc2C=O)n1	none
COc1ccc(C(=O)c2cnc3cc4c(cc3c2C)OCO4)cc1	none
O=C(C[C@@H]1CC[C@@H]2[C@H](COC[C@@H](O)CN2Cc2cc(F)ccc2F)O1)NCc1ccccc1	none (no result: SR-BI DiI-HDL act, Vif inh, SR-BI HDL uptake)
